These results are taken from article PMC3163034 (Digestive diseases and sciences, 2011).

Molecules are shown by their SMILES. Counter-ions that a name gives are not always drawn. Some results are limits rather than exact numbers.

Series [1] is described as follows: Ussing-chamber permeability across excised mouse intestinal segments. Conditions: for Peff, Colon (mean ± SD) / Peff, Small intestine (mean ± SD): 1 mg/ml mucosal side, pH 7.4, 37°C. Format: in vitro ADME, mice. The method in brief:
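Freshly isolated jejunum and left-sided colon from naive and 7-day DSS-treated mice, mounted with 0.3 cm2 exposed area. Both sides held 5 ml Krebs buffer, pH 7.4, 37°C, gassed with 95% O2/5% CO2. Test compound added mucosally (final 1 mg/ml). Serosal samples taken every 20 min from 0 to 120 min, in triplicate, and measured by LC-MS/MS. Peff = (dC/dt)·V/(A·Co).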

Series [2] is described as follows: Plasma levels of orally administered AT1a antagonists in DSS-treated mice. Conditions: 10 mg/kg; for Cmax at 2 h: mouse, plasma, po. In kind it is in vivo. The method in brief: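 Mice given DSS for 7 days received test compound orally at 10 mg/kg and were killed 2 h later. Plasma was collected by cardiac puncture, diluted tenfold in mobile phase, and quantified by LC-MS/MS on a C18 column (150 × 2.0 mm, 0.2 ml/min). Data are mean ± SD, n = 5.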

Series [3] is described as follows: Blood pressure and heart rate by tail-cuff in DSS mice. Conditions: transanal treatment, compared to naive group. Format: in vivo. Put shortly: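 Mice received DSS in drinking water for 7 days plus daily transanal test compound (100 or 10 mg/kg/day) suspended in ddH2O, 0.25 ml total, via blunt needle. Naive controls received transanal water only. Heart rate and blood pressure were taken by automated noninvasive tail-cuff on DSS day 6, 1 h before (Pre) and 2 h after (Post) transanal dosing. Data are mean ± SD.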

A short description of series [4]: Colonic mucosa and mesenteric blood flow by laser Doppler perfusion imaging. In kind it is in vivo, mice. As to conditions: 7 days of DSS, transanal treatment, n = 6; for Colonic blood flow at the mucosal level: naive 1.91 ± 0.26, mean ± SD; for Mesenteric blood flow: naive 2.82 ± 0.23, mean ± SD. Put shortly: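 After 7 days of DSS in drinking water, with daily transanal test compound (10 or 100 mg/kg/day) or water, and naive controls, mice (n = 6/group) were anesthetized just before harvest. Median laparotomy exposed the mesentery. A […] LDPI beam 12 cm above scanned the mesentery and 2 cm of distal colonic mucosa. Perfusion was normalized to total pixel area (mean ± SD).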

For series [5] the following is noted: Normal rat jejunum, Ussing chamber; cited from earlier work.
The conditions of series [6]: rats; cited from earlier work.
[7] abbreviates: 2 h after oral administration, DSS mice.

In series [1] (DSS-treated mice (7 days)), `CCOc1nc2cccc(C(=O)O)c2n1Cc1ccc(-c2ccccc2-c2nnn[nH]2)cc1` [candesartan, 2-ethoxy-1-[[2′-(2H-tetrazol-5-yl)[1,1′-biphenyl]-4-yl]methyl]-1H-benzimidazole-7-carboxylic acid] yielded a Peff, Colon (mean ± SD) of 5.94 ± 4.41 ×10⁻⁶ cm/s and a Peff, Small intestine (mean ± SD) of 3.85 ± 2.03 ×10⁻⁶ cm/s. In series [1] (Normal (naive) mice), this molecule registered a Peff, Colon (mean ± SD) of 4.13 ± 3.04 ×10⁻⁶ cm/s and a Peff, Small intestine (mean ± SD) of 7.85 ± 5.91 ×10⁻⁶ cm/s. The same molecule gave a Cmax at 2 h in series [2] of 569 ± 188 ng/mL. Moreover, the Heart rate result in series [3] is “did decline significantly”. In addition, in series [4], the “Colonic blood flow at the mucosal level” value is on record as 0.92 ± 0.20 and the Mesenteric blood flow worked out at 1.56 ± 0.33.

With `C[C@H](N[C@@H](CCc1ccccc1)C(=O)O)C(=O)N1CCC[C@H]1C(=O)O` [Enalaprilat], in series [5], the “Peff, Small intestine” value was 6e+12 ×10⁻⁶ cm/s.

For `CCCCc1nc(Cl)c(CO)n1Cc1ccc(-c2ccccc2-c2nn[nH]n2)cc1` [losartan, 2-butyl-4-chloro-1-[[2′-(2H-tetrazol-5-yl)[1,1′-biphenyl]-4-yl]methyl]-1H-imidazole-5-methanol, mono-potassium salt], in series [1] (DSS-treated mice (7 days)), the Peff, Colon (mean ± SD) was 5.77 ± 3.37 ×10⁻⁶ cm/s and the Peff, Small intestine (mean ± SD) was found to be 5.24 ± 1.4 ×10⁻⁶ cm/s. In addition, in series [1] (Normal (naive) mice), the Peff, Colon (mean ± SD) was 6.4 ± 5.6 ×10⁻⁶ cm/s and the Peff, Small intestine (mean ± SD) amounted to 4.21 ± 1.67 ×10⁻⁶ cm/s. The same molecule displayed a Cmax at 2 h in series [2] of 117 ± 87 ng/mL. The Heart rate entry in series [3] is on record as “not significantly different”. Further, in series [4], the “Colonic blood flow at the mucosal level” value is recorded as 0.88 ± 0.32 and the Mesenteric blood flow amounted to 1.97 ± 0.58. The “oral 50% effective dose (ED50, blood pressure lowering)” value in series [6] is recorded as 0.59 mg/kg.

`CCCCc1ncc(CO)n1Cc1ccc(-c2ccccc2-c2nn[nH]n2)cc1` [DCL, 2-butyl-1-[[2′-(2H-tetrazol-5-yl)[1,1′-biphenyl]-4-yl]methyl]-1H-imidazole-5-methanol]: in series [1] (DSS-treated mice (7 days)), the Peff, Colon (mean ± SD) was 2.66 ± 0.96 ×10⁻⁶ cm/s and the Peff, Small intestine (mean ± SD) was determined as 1.52 ± 1.31 ×10⁻⁶ cm/s. In series [1] (Normal (naive) mice), this molecule gave a Peff, Colon (mean ± SD) of 1.58 ± 1.24 ×10⁻⁶ cm/s and a Peff, Small intestine (mean ± SD) of 1.37 ± 0.15 ×10⁻⁶ cm/s. Also, in series [1] (Ussing chamber, both naive- and DSS-treated specimens), the “permeability coefficient compared to other AT1aR-antagonists” value was “threefold to sixfold lower”. Also, in series [2] (setting [7]), the “plasma level compared to candesartan” value is reported as “over tenfold lower” and the “plasma level compared to losartan” value is “threefold lower”. In addition, the highest concentration (Cmax) at 2 h in series [2] is 37.8 ± 26.4 ng/mL. Also, in series [3], the Heart rate result is recorded as “not significantly different”. Further, in series [4], the “Colonic blood flow at the mucosal level” value is given as “failed to change” and the Mesenteric blood flow result was “failed to change”. In series [6], the “oral 50% effective dose (ED50, blood pressure lowering)” value is on record as greater than 100 mg/kg.

In general, Cmax refers to the peak of the concentration-time curve.
